Source: paper PMC8359128 (ACS Omega, 2021)

Key:
human CB1 receptor [1] = molecular target: T1, human CB1 receptor (Homo sapiens, UniProt P21554); test: Competitive radioligand; type: binding; conditions: for inhibition at 10 µM: read-out: % displacement at 10 μM CB1
human CB2 receptor [2] = molecular target: T2, human CB2 receptor (Homo sapiens, UniProt P34972); test: Competitive radioligand; type: binding; conditions: for inhibition at 10 µM: read-out: % displacement at 10 μM CB2
human CB1 receptor [3] = molecular target: T1, human CB1 receptor; test: [35S]-GTPγS functional assay, CB1; type: biochemical; conditions: for functional behavior at CB1: GTPγS
Procedure, shortened: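 Membranes (20 µg) from HEK293 cells stably expressing human CB1, incubated with 0.5 nM [35S]-GTPγS, 30 µM GDP and test compound in 50 mM Tris-HCl, 150 mM NaCl, 9 mM MgCl2, 0.2 mM EGTA, 1.4 mg/mL BSA, pH 7.4. Incubation 2 h, 37 °C, gentle shaking. […] Filtration, scintillation counting. Duplicates; EC50 by nonlinear regression.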

human CB2 receptor [4] = molecular target: T2, human CB2 receptor; test: [35S]-GTPγS functional assay, CB2; type: biochemical; conditions: for functional behavior at CB2: GTPγS
[5] = (−)-trans vs (+)-trans isomer; cited from earlier work
[6] = IC50 CB2 displacement (bound given in text)
[7] = IC50 ± SEM CB2, competitive radioligand binding, triplicate

T1 sequence (P21554 whole entry): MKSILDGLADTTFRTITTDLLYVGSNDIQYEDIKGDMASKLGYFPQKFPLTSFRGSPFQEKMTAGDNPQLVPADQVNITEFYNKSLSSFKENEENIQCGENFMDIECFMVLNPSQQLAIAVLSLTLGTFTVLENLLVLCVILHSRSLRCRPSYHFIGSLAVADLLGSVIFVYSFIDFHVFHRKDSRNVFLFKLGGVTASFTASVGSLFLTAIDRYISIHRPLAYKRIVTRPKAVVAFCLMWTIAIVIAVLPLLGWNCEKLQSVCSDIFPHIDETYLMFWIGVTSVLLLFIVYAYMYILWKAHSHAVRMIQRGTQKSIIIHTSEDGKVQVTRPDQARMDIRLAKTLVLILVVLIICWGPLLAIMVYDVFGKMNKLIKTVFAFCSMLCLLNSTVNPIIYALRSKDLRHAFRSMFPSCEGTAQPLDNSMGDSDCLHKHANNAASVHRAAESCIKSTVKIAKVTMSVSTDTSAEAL
T2 sequence (P34972 whole entry): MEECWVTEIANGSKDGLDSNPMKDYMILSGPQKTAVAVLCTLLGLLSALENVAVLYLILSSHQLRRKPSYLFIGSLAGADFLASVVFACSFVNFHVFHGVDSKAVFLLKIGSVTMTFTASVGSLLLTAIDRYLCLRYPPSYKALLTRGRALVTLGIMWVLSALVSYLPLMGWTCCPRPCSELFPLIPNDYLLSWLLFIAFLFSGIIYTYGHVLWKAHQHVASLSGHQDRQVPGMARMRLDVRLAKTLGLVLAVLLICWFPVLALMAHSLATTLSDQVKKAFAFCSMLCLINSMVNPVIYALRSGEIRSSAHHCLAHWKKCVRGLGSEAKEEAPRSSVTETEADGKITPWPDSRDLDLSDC

Structure (SMILES)	inhibition at 10 µM (human CB1 receptor [1])	inhibition at 10 µM (human CB2 receptor [2])	Ki (human CB2 receptor [2])	IC50 (human CB2 receptor [2]; [6])	IC50 (human CB2 receptor [2]; [7])	also measured
C[C@H]1CC[C@H]2[C@H](C1)c1c(O)cc(/C=C/c3ccc(Cl)cc3)cc1OC2(C)C [11G, (6aS,9S,10aS)-3-((E)-4-Chlorostyryl)-6,6,9-trimethyl-6a,7,8,9,10,10a-hexahydro-6H-benzo[c]chromen-1-ol]	7.54%	8.7%	–	–	–	–
C[C@H]1CC[C@H]2[C@H](C1)c1c(O)cc(-c3ccc(C#N)cc3)cc1OC2(C)C [11C, 4-((6aS,9S,10aS)-1-Hydroxy-6,6,9-trimethyl-6a,7,8,9,10,10a-hexahydro-6H-benzo[c]chromen-3-yl)benzonitrile]	-7.02%	22.1%	–	–	–	–
C[C@H]1CC[C@H]2[C@H](C1)c1c(O)cc(/C=C/c3ccc(C(F)(F)F)cc3)cc1OC2(C)C [11F, (6aS,9S,10aS)-6,6,9-Trimethyl-3-((E)-4-(trifluoromethyl)styryl)-6a,7,8,9,10,10a-hexahydro-6H-benzo[c]chromen-1-ol]	43.2%	23.9%	–	–	–	–
C[C@H]1CC[C@H]2[C@H](C1)c1c(O)cc(-c3csc4ccccc34)cc1OC2(C)C [11J, (6aS,9S,10aS)-3-(Benzo[b]thiophen-3-yl)-6,6,9-trimethyl-6a,7,8,9,10,10a-hexahydro-6H-benzo[c]chromen-1-ol]	56.4%	70.4%	40.2 ± 2.91 nM	≤ 3200 nM	80.4 ± 5.82 nM	IC50 (human CB1 receptor [1]): > 2000 nM; Ki (human CB1 receptor [1]): > 1000 nM; EC50 (human CB1 receptor [3]): 1470 ± 708 nM; functional behavior at CB1 (human CB1 receptor [3]): agonists; functional behavior at CB2 (human CB2 receptor [4]): agonists
C[C@H]1CC[C@H]2[C@H](C1)c1c(O)cc(-c3cccc4c3oc3ccccc34)cc1OC2(C)C [11H, (6aS,9S,10aS)-3-(Dibenzo[b,d]furan-4-yl)-6,6,9-trimethyl-6a,7,8,9,10,10a-hexahydro-6H-benzo[c]chromen-1-ol]	29.4%	76.2%	63.7 ± 8.19 nM	≤ 3200 nM	127 ± 16.4 nM	EC50 (human CB2 receptor [4]; EC50 GTPγS CB2, duplicate): 5730 ± 3290 nM; functional behavior at CB2 (human CB2 receptor [4]): agonists
C[C@H]1CC[C@H]2[C@H](C1)c1c(O)cc(-c3ccc(Oc4ccccc4)cc3)cc1OC2(C)C [11I, (6aS,9S,10aS)-6,6,9-Trimethyl-3-(4-phenoxyphenyl)-6a,7,8,9,10,10a-hexahydro-6H-benzo[c]chromen-1-ol]	34.4%	16.3%	–	–	–	–
C[C@H]1CC[C@H]2[C@H](C1)c1c(O)cc(-c3ccoc3)cc1OC2(C)C [11D, (6aS,9S,10aS)-3-(Furan-3-yl)-6,6,9-trimethyl-6a,7,8,9,10,10a-hexahydro-6H-benzo[c]chromen-1-ol]	34%	44.4%	–	–	–	–
CCCCCC/C=C/c1cc(O)c2c(c1)OC(C)(C)[C@H]1CC[C@H](C)C[C@H]21 [11E, (6aS,9S,10aS)-6,6,9-Trimethyl-3-((E)-oct-1-en-1-yl)-6a,7,8,9,10,10a-hexahydro-6H-benzo[c]chromen-1-ol]	66.8%	50.4%	573 ± 106 nM	≤ 3200 nM	1150 ± 212 nM	IC50 (human CB1 receptor [1]): 684 ± 326 nM; Ki (human CB1 receptor [1]): 342 ± 95.8 nM; EC50 (human CB1 receptor [3]): 239 ± 68 nM; functional behavior at CB1 (human CB1 receptor [3]): agonist
CCCCCc1cc(O)c2c(c1)OC(C)(C)[C@@H]1CCC(C)=C[C@@H]21 [dronabinol]	–	–	–	–	–	potency relative to the (+)-trans-isomer of Δ9-THC [5]: 6–100 times
C[C@H]1CC[C@H]2[C@H](C1)c1c(O)cc(-c3cc(C(F)(F)F)cc(C(F)(F)F)c3)cc1OC2(C)C [11K, (6aS,9S,10aS)-3-(3,5-Bis(trifluoromethyl)phenyl)-6,6,9-trimethyl-6a,7,8,9,10,10a-hexahydro-6H-benzo[c]chromen-1-ol]	-26.7%	11.2%	–	–	–	–
C[C@H]1CC[C@H]2[C@H](C1)c1c(O)cc(-c3ccc4c(c3)OCO4)cc1OC2(C)C [11B, (6aS,9S,10aS)-3-(Benzo[d][1,3]dioxol-5-yl)-6,6,9-trimethyl-6a,7,8,9,10,10a-hexahydro-6H-benzo[c]chromen-1-ol]	30.8%	67%	117 ± 11.7 nM	≤ 3200 nM	–	–
C[C@H]1CC[C@H]2[C@H](C1)c1c(O)cc(-c3ccccc3)cc1OC2(C)C [11A, (6aS,9S,10aS)-6,6,9-Trimethyl-3-phenyl-6a,7,8,9,10,10a-hexahydro-6H-benzo[c]chromen-1-ol]	34.3%	57.3%	1570 ± 836 nM	≤ 3200 nM	3150 ± 1670 nM	–
